Compound activity: PubChem, several laboratories
STAT3 activator = STAT3 signaling activation | U3A cells, IL-6 STAT3-luciferase reporter, luminescence; 100% = signal with IL-6 EC80 alone | activation (% of control), % at 5.6 µM | actives 0.91% (n = 190,000) | AID 871;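 active = activation above the screen-wide mean of compound activation plus 3 SD, cut at about 130% in these data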;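 note: 0% = background luminescence of wells with medium and substrate only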
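system = STAT3-luciferase reporter U3A cells | reagent = IL-6 stimulus at 33 ng/mL final | timing = 1 h compound pre-exposure, 6 h IL-6 stimulation, 37 °C | measured by = luminescence | evaluation = % activation versus median of IL-6-stimulated wells | control set = IL-6-only wells as 100% reference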
STAT1 blocker = reduces IFN-gamma driven STAT1 reporter signal | NIH 3T3 STAT1-luciferase reporter, luminescence | inhibition, % at 5.5 µM | actives 0.35% (n = 200,000) | AID 920;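 active = inhibition above a set limit, the mean inhibition across all tested compounds plus 3 SD, cut at about 34% in these data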;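 note: 0% = IFN-gamma with DMSO and 100% = IFN-gamma with 300 µM nifuroxazide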
APP 5'UTR act = activates APP 5'UTR luciferase reporter; activation, % at 2 µM; SH-SY5Y APP 5'UTR luciferase reporter, luminescence; zero percent = DMSO vehicle wells; actives 1% (n = 190,000);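 active = activation above a set limit, based on mean plus 3 SD of controls, cut at about 140% in these data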
STAT3 blocker = reduces IL-6 driven STAT3 reporter signal; U3A cells, IL-6 STAT3-luciferase reporter, luminescence; host cell line lacks STAT1; inhibition, % at 5.5 µM; actives 0.89% (n = 190,000); AID 862;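 active = inhibition above the mean inhibition across all screened compounds plus 3 SD, cut at about 44% in these data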;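 note: 0% = DMSO only wells and 100% = 100 µM nifuroxazide control wells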
NF-kB expr up = raises NF-kB expression in human neuronal cells | NF-kB reporter expression; stronger effect = higher value | fold change at 12.5 µM | actives 1.6% (n = 190,000) | AID 1239; in the data active = fold change above about 3.3
STAT1 activator = STAT1 signaling activation | NIH 3T3 STAT1-luciferase reporter, IFN-gamma, luminescence; 100% = IFN-gamma alone, no compound | actives 2.6% (n = 200,000) | activation (% of control), % at 5.5 µM;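 active = activation above the screen-wide mean activation plus 3 SD, cut at about 130% in these data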;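 note: raw ratio to IFN-gamma control signal so 100% means no change and 0% no light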
Starred values were filed as active, the others as inactive; . = no result given. Most compounds without a hit are left out; they make up all but 5.1% or so of the library.

SMILES | STAT3 activator | STAT1 blocker | APP 5'UTR act | STAT3 blocker | NF-kB expr up | STAT1 activator
Cc1ccc(C)n1-c1ccc(N2CCOCC2)c(Br)c1 | 97.7 | -2.0 | -2.4 | 3.0 | 1.1 | 101.8
Cc1cc(NC2CCCCC2)n2c(n1)nc1ccccc12 | 98.4 | -4.4 | 8.1 | 8.7 | 5.42* | 103.1
CCc1ccc(C(=O)NC2CCCCC2)s1 | 93.7 | -41.7 | 123.7 | 11.9 | 4.65* | 140.7*
COC(=O)Cc1c(O)ccn(Cc2cccc3ccccc23)c1=O | 105.5 | 5.0 | 6.9 | 3.9 | 1.1 | 95.5
CCOC(=O)c1c(C)[nH]c(C(=O)NNC(=O)c2ccccc2)c1C | 110.1 | -50.9 | 164.4* | -0.1 | 3.42* | 145.8*
CC1=C(C(=O)OCC(C)C)C2(O)C(=O)c3ccccc3C2(O)N1 (stereo not given) | 104.2 | 4.6 | -0.7 | -4.9 | 0.92 | 96.0
COC(=O)c1c(NC(=O)CN2CCN(c3cccc(Cl)c3)CC2)sc(C)c1C | 79.8 | 0.1 | . | 24.0 | 1.09 | 99.9
CCN1CCN(c2ccc(NC(=O)c3ccc([N+](=O)[O-])o3)cc2Cl)CC1 | 97.8 | -55.8 | -93.6 | 8.8 | 2.26 | 148.4*
Cc1cc(/C=N\NC(=O)c2cccs2)c(C)n1-c1ccc2ncccc2c1 | 98.6 | -33.5 | 62.8 | 8.4 | 1.04 | 130.2*
S=c1[nH]c2ccccc2o1 | 133.3* | 5.5 | -1.5 | -38.5 | 1.26 | 93.5
O=C1N/C(=C/c2ccc(N3CCOCC3)o2)C(=O)N1c1ccccc1 | 89.7 | -0.5 | -54.0 | 14.8 | 6.25* | 100.4
Cc1cc(C(=O)CN2C(=O)C(=O)N(Cc3ccccc3)C2=O)c(C)n1-c1ccccc1F | 103.7 | -2.4 | 33.3 | -3.9 | 0.88 | 102.8
COc1ccc2oc(C(=O)NC(C)(C)C)c(C)c2c1 | 116.9 | -54.2 | 80.2 | -15.2 | 0.96 | 145.5*
Cc1cc(C)c2cc3c(N)c(C(=O)N4CCOCC4)sc3nc2c1 | 102.2 | -51.0 | 85.8 | 3.3 | 0.93 | 143.5*
CCNc1nc(NCC)n2c(SC(C(=O)Nc3cc(Cl)cc(Cl)c3)c3ccccc3)nnc2n1 (stereo not given) | 104.4 | -6.7 | -19.1 | -4.4 | 1.07 | 106.0
CCOC(=O)c1c(C)[nH]c(C(=O)COC(=O)CNC(=O)C2CCCCC2)c1C | 107.4 | -39.1 | -9.9 | -3.0 | 1.1 | 135.6*
FC(F)(F)c1cnc(NNC(=S)Nc2ccc(Cl)cc2)c(Cl)c1 | 88.2 | 5.9 | 1.8 | 16.7 | 0.32 | 94.8
O=C(CCCOc1ccccc1)Nc1nccs1 | 88.8 | 0.7 | 1.4 | 16.5 | 1.15 | 99.3
N=c1oc2cc(O)ccc2cc1C(=O)Nc1ccccn1 | 107.6 | -11.2 | -9.6 | -2.7 | 1.42 | 110.1
COc1cccc(NC(=S)N/N=C2\CC3CCC2(C)C3(C)C)c1 (stereo not given) | 105.4 | -31.9 | 60.3 | -4.1 | 1.45 | 129.0*
CCCCSc1cnn(-c2ccccc2)c(=O)c1SCCCC | 95.6 | 1.7 | 7.1 | 8.4 | 0.86 | 100.9
O=C(Nc1nc(-c2nc3ccccc3s2)cs1)C1COc2ccccc2O1 (stereo not given) | 107.1 | -33.6 | 36.0 | -8.6 | 2.95 | 132.5*
Clc1ccc(-c2cn3cccnc3n2)cc1 | 86.5 | -35.5 | 15.5 | 16.2 | 2.31 | 133.1*
CC(NC(=O)/C(=C/c1ccc2c(c1)OCO2)NC(=O)c1cccc([N+](=O)[O-])c1)C(=O)O (stereo not given) | 102.8 | -5.0 | 20.2 | 0.6 | 1.25 | 104.3
O=c1[nH]c(-c2ccccn2)nc2ccccc12 | 93.6 | -37.7 | 31.9 | 9.3 | 1.49 | 134.6*
SMILES | STAT3 activator | STAT1 blocker | APP 5'UTR act | STAT3 blocker | NF-kB expr up | STAT1 activator
Cc1snc2sc(C(=O)c3ccc(Br)cc3)c(N)c12 | 98.9 | -37.7 | 2.5 | 8.1 | 1.3 | 134.8*
Cc1cc(OCC(=O)Nc2ccc3c(c2)OCCO3)cc(C)c1Cl | 94.7 | 3.8 | -1.3 | 3.5 | 1.02 | 96.5
Cc1ccc(N=c2sc(C)c(C)n2C)cc1 | 101.4 | -37.6 | 46.4 | 3.1 | 1.95 | 133.3*
COc1ccccc1N1CCN(c2ccc([N+](=O)[O-])cc2Cl)CC1 | 96.5 | 5.4 | -0.3 | 5.1 | 1.16 | 95.2
O=[N+]([O-])c1cc(/C=N/N2CCCCC2)ccc1Cl | 94.1 | -35.3 | 4.3 | 11.0 | 3.19 | 132.5*
Cc1ccccc1NC(=O)C(=O)NC(C)CCc1ccccc1 (stereo not given) | 93.8 | -1.8 | -11.2 | 7.3 | 1.17 | 101.6
COC1=C(Nc2ccccc2)C(=O)c2ccccc2C1=O | 134.5* | -15.2 | 14.4 | -37.8 | 1.16 | 113.6
CN(C)S(=O)(=O)Nc1cc(Cl)cc(Cl)c1 | 99.5 | -6.8 | -0.7 | 9.0 | 1.21 | 104.2
CCOC(=O)c1nc(NNC(C)=O)sc1C | 94.3 | -0.3 | 13.2 | 11.0 | 1.11 | 99.0
CC(=O)c1ccc(NC(=O)/C=C/c2ccc(C)cc2)cc1 | 90.9 | -7.7 | 10.3 | 8.7 | 1.4 | 106.8
COc1n[nH]c(C(=O)Nc2nc3ccccc3s2)c1[N+](=O)[O-] | 122.6 | -41.2 | 16.8 | -21.9 | 1.47 | 134.5*
CCCCC(=O)N/N=C/c1ccc(Sc2cccc3cccnc23)o1 | 113.6 | 8.2 | 0.6 | -19.9 | 4.38* | 92.5
CCc1ccc2oc(-c3ccc(OC)cc3)cc(=Nc3c(C)n(C)n(-c4ccccc4)c3=O)c2c1 | 102.5 | -7.0 | 172.8* | 0.6 | 0.64 | 105.3
O=C(Cc1cccc2ccccc12)Nc1nc2ccccc2[nH]1 | 106.8 | 1.7 | -9.0 | -10.0 | 1.03 | 98.4
Cc1cccc2c1-c1sc(C(=O)Nc3cccc([N+](=O)[O-])c3C)cc1CO2 | 86.0 | 2.5 | 5.5 | 23.1 | 0.98 | 97.8
C1CCN=C(Nc2nc3c(s2)CCCC3)CC1 | 100.3 | -33.8 | 30.3 | 3.8 | 1.83 | 130.8*
Cn1cccc1C(=O)C(=O)Nc1ccc(Cl)cc1 | 76.8 | -22.2 | 186.0* | 30.9 | 10.6* | 119.9
COc1ccc(-c2cc(=Nc3ccc(C(=O)O)cc3)c3cc(C)ccc3o2)cc1 | 91.0 | -20.4 | 209.4* | 18.0 | 3.03 | 116.6
COc1ccc2c(c1OC)C(=O)N(c1nccs1)C2 | 123.7 | -34.6 | 46.1 | -18.0 | 1.54 | 131.6*
N#Cc1cc2ccccc2nc1SCc1ccccn1 | 123.7 | -52.1 | 186.3* | -22.1 | 5.26* | 147.3*
O=C1CCC2S/C(=C/Nc3ccc(C(F)(F)F)cc3)C(=O)N12 (stereo not given) | 34.8 | 66.5* | -71.9 | 78.5* | 0.28 | 37.6
O=C(c1ccco1)n1nc(-c2ccc(Cl)cc2)nc1NCc1ccco1 | 83.5 | 4.2 | -6.6 | 18.6 | 1.29 | 96.1
CC(=O)Nc1ccc(S(=O)(=O)NCC(=O)OC(C)c2ccccc2Cl)cc1 (stereo not given) | 103.3 | 2.9 | 12.4 | -1.2 | 0.93 | 97.4
CCOCC(=O)N1CCN(c2ccc([N+](=O)[O-])cc2)CC1 | 89.0 | 15.6 | -15.2 | 17.2 | 1.31 | 85.8
CC(=O)N1CC[n+]2c(-c3ccc(Cl)cc3Cl)csc21 | 105.3 | -5.5 | -3.1 | -2.3 | 1.24 | 105.0
Cc1ccc(-c2nnc(SCC(=O)N/N=C/c3ccc(C)s3)n2-c2ccc(C)cc2)cc1 | 104.4 | 2.1 | -1.3 | -6.7 | 0.93 | 98.1
